HCV NS3 hel inh: blocks Hepatitis C virus NS3 helicase unwinding; 290,000 compounds, 0.56% hits; inhibition, % at 10.9 µM; NS3 helicase DNA unwinding, Cy5 molecular beacon fluorescence;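 active = inhibition above the mean of all tested compounds plus 3 SD, set per campaign, cut at about 35% in these data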;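 note: 0% = DMSO wells and 100% = thioflavine S control wells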
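Compound dosing – single dose, 10.9 µM nominal final, DMSO 0.8% final · System – NS3 helicase fragment of HCV · Buffer or medium – MOPS pH 6.5, MgCl2, DTT, Tween20, BSA · Signal – Cy5 beacon fluorescence read at start and 1 h · Also added – annealed dual-labelled DNA beacon duplex, ATP-started · Schedule – 1 h at 25 °C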
IMP-1 inhibitor: inhibitors of Pseudomonas aeruginosa IMP-1 metallo-beta-lactamase; inhibition, % at 5.6 µM; 290,000 compounds, 0.45% hits; purified IMP-1, nitrocefin hydrolysis, epi-absorbance fluorescence;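 active = inhibition above the mean plus 3 SD of all compounds in the same screening run, cut at about 4.5% in these data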;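 note: 0% = IMP-1 with DMSO and 100% = DMSO wells lacking enzyme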
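assay system = purified recombinant IMP-1 metallo-beta-lactamase enzyme | schedule = 15 min preincubation plus 25 min reaction at 25 °C | signal = Epi-absorbance fluorescence, 480 nm excitation, 530 nm emission | read-out basis = percent inhibition from optical density relative to buffer-blank wells | controls = IMP-1 with DMSO as 0%, enzyme-free DMSO as 100%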
VIM-2 inh: blocks Pseudomonas aeruginosa VIM-2 metallo-beta-lactamase; purified VIM-2, nitrocefin hydrolysis, epi-absorbance fluorescence; AID 1527; inhibition, % at 5.6 µM; 290,000 compounds, 0.89% hits;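 active = inhibition above the mean of all tested compounds plus 3 SD, cutoff set per screening run, cut at about 7.5% in these data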;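 note: red hydrolysis product quenches plate fluorescence so inhibitors raise well fluorescence; 0% = enzyme with DMSO and 100% = DMSO without enzyme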
DNA FID counter-1: fluorescent intercalator displacement, NS3 helicase counter-screen. DNA fluorescent intercalator displacement, fluorescence. AID 1845. 290,000 compounds, 0.17% hits. inhibition, % at 7.9 µM;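 note: 0% = vehicle and 100% = reference compound; higher means more ethidium bromide displaced from hairpin DNA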
NS3 hel confirm: HCV NS3 helicase inhibition, confirmation assay; shares compounds with HCV NS3 hel inh; NS3 helicase DNA unwinding, Cy5 molecular beacon fluorescence; inhibition, % at 10.9 µM; 1,600 compounds, 31% hits;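 active = inhibition above the mean of all tested compounds plus 3 SD, cutoff set per campaign, cut at about 36% in these data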
DNA FID counter-2: intercalator displacement, NS3 helicase counter-screen. shares compounds with HCV NS3 hel inh. DNA fluorescent intercalator displacement, fluorescence. inhibition, % at 7.9 µM. 1,600 compounds, 4% hits;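 note: 0% = vehicle and 100% = reference compound; higher means more displacement of ethidium bromide from the DNA hairpin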
FID counter DR: counter-screen for HCV NS3 helicase inhibitors: DNA intercalator displacement dose response. 120 tested, under 10 active. fluorescent intercalator displacement from DNA, fluorescence. shares compounds with HCV NS3 hel inh. IC50, µM; call rule not given here
* hit, by the source's call; x = no result given. Shown are actives, neighbours in structure and some others; about 1.9% of the full set was active somewhere. Cut-off read from the data, not from the text of the source, unless noted: active = inhibition above about 37%; inactive = the rest.

SMILES	HCV NS3 hel inh	IMP-1 inhibitor	VIM-2 inh	DNA FID counter-1	NS3 hel confirm	DNA FID counter-2	others
Cn1c2ccccc2c(=O)c2cc(C#CC3(O)CCCCC3)ccc21	-10	-5	3	-31	x	x
O=[N+]([O-])c1cc(Br)c(O)c(C=Nc2ccc(N3CCOCC3)cc2)c1	37*	2	-2	4	-20	8
CCc1cc2cc(C)ccc2nc1SCC(=O)NC1CCCC1	55*	2	-4	-38	1	-14
COc1ccccc1/C=C/C1=NC(=C\C=C/c2ccccc2)/C(=O)O1	46*	0	0	-29	61*	-27	FID counter DR=>79
CN(C)c1ccc(C=Nc2ccc(N(C)C)cc2)cc1	37*	-3	-2	5	5	17
Cc1cccc(C)c1OCC(=O)N/N=C/C=C/c1ccco1	8	-2	-3	-21	x	x
CC1(C)OCC(C2CC(c3ccccc3)NS(=O)(=O)O2)O1 (configuration not stated)	13	2	1	-6	x	x
O=C1NC(=S)S/C1=C\c1ccc(SCc2ccco2)o1	76*	9.7*	4	1	81*	31
Cc1cccc(N/N=C/c2ccc(O)c(O)c2O)c1	38*	1	1	-6	-15	8
CC(C)CCN1CCN=C1Nc1ccccc1	50*	1	0	0	-19	12
O=C(O)CSc1cc(NS(=O)(=O)c2ccc(Cl)cc2)c2ccccc2c1O	43*	2	2	-4	50*	45*
COCCNC(=O)CCC1CCN(Cc2ccc(-c3ccccc3)cc2)CC1	-9	-2	-2	3	x	x
CC(Nc1ncnc2sccc12)c1ccccc1 (configuration not stated)	-7	0	1	-1	x	x
Cc1nn2c(NCCOCCO)c3c(nc2c1-c1ccccc1)CCC3	-1	-3	4	-15	x	x
O=C(Nc1nnc(-c2ccco2)s1)C1CCCCC1	-2	-2	-5	-3	x	x
